In PubChem BioAssay AID504382 (The Scripps Research Institute Molecular Screening Center, 2011):
The whole screen tested about 2,500 compounds, of which about 460 (18%) were called active. Not all results are given here. Unmarked numbers belong to inactive results.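 Rule for the calls: active = mean activation above a cutoff of low control average plus 3 SD from the earlier screen (cut at about 12% in these data); inactive = the rest.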

Assay: IANBD-channel fluorescence artefacts in buffer – biochemical, artefact control for cardiac RTF calcium sensitizer project, confirmation (AID 504382)
Conditions: IANBD fluorescence interference counterscreen, EC20 Ca2+, at 7.2 µM, hits give high values, scaled: EC20 calcium 0, EC100 calcium 100
In short: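 timing = compound incubation 15 min at 25 °C before fluorescence reading | technique = fluorescence at 480 nm excitation, 540 nm emission | evaluation = interference relative to controls | replication = triplicate wells per compound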

| Structure (SMILES) | fluorescence artifact activation |
| --- | --- |
| O=C(O)c1ncc(-c2ccccc2)cn1 | 43.6% (active) |
| O=C(NCCc1ccc(F)cc1)c1cccc2c1C(=O)c1ccc(N3CCC(Cc4ccccc4)CC3)cc1S2(=O)=O | 33.5% (active) |
| COc1cc2c(cc1OC)CN(Cc1cc(=O)oc3cc(C)c(C)cc13)CC2 | -0.02% |
| CCCc1ccc(OCc2ccc(C(=O)NN)o2)c(OC)c1 | -0.08% |
| N#C/C(=C/c1ccc(N2CCCCC2)o1)C(=O)Nc1ccc2ccccc2c1 | 52.8% (active) |
| CN1CCc2c(sc3c2C(=O)NC(c2ccco2)N3)C1 (stereo not given) | 0.18% |
| O=C(c1ccccc1C(=O)N1CCN(c2ccccc2)CC1)N1CCN(c2ccccc2)CC1 | -0.08% |
| O=C(NCc1ccco1)C1Cc2ccccc2CN1C(=O)c1ccco1 (stereo not given) | 1040% (active) |
| CN1C(=O)c2cccc3c(N)ccc(c23)C1=O | 0.17% |
| Cc1cc(C)c(S(=O)(=O)Nc2ccc3[nH]c(=O)[nH]c3c2)c(C)c1 | 3.79% |
| CC(NC(=O)COc1ccc(N(C)S(=O)(=O)c2ccccc2)cc1)c1ccccc1 (stereo not given) | 0.07% |
| FC(F)(F)c1cccc(-c2nc(COc3ccc(Cl)cc3Cl)no2)c1 | 2280% (active) |
| Cn1cccc1/C=C1\CCC/C(=C\c2cccn2C)C1=O | 0.94% |
| Cc1ccc(CSc2nnc(SCC(=O)N/N=C/c3ccccc3OCC(=O)O)s2)cc1 | 4.19% |
| COc1ccc(/C=C2\SC(=O)NC2=S)cc1OC | 0.32% |
| Cc1cc(NC(=O)COC(=O)C(Cc2ccccc2)NC(=O)c2ccco2)no1 (stereo not given) | 9.69% |
| CCOC(=O)Cn1c(=NC(=O)c2cc(-c3cccs3)nc3ccccc23)sc2cc(S(N)(=O)=O)ccc21 | -0.11% |
| Cc1oc2c(cc(NS(=O)(=O)c3ccc(C(C)C)cc3)c3ccccc32)c1C(=O)O | -0.05% |
| CCN1/C(=C/C=C/c2oc3ccc(-c4ccccc4)cc3[n+]2CC)Oc2ccc(-c3ccccc3)cc21 | -0.02% |
| CCN(CC)c1ccc2oc(=O)c(C)nc2c1 | 124% (active) |

| Structure (SMILES) | fluorescence artifact activation |
| --- | --- |
| Cc1cccc(C)c1NC(=O)CNC(=O)Cc1ccc(Br)cc1 | 0.05% |
| CN(C)c1ccc(C=C2SC(=S)NC2=O)cc1 | 0.13% |
| Cc1cc(NC(=O)CN2C(=O)[C@@H]3[C@H](C2=O)[C@@H]2C[C@H]3C(Br)C2Br)no1 (stereo not given in full) | 19.4% (active) |
| CCN(CC)c1ccc(/C=C(\C#N)C(=O)NCc2ccccc2)cc1 | 13.8% (active) |
| Cc1ccnc(N/C=C(\C#N)c2nc(-c3cccc(Br)c3)cs2)c1 | 5.15% |
| Cc1ccc(Cn2nc(C)c(NC(=O)C3(C)CC3(Br)Br)c2C)cc1 (stereo not given) | 6.32% |
| CCOC(=O)c1c(C(C)(C)C)oc2ccc(OCC#N)cc12 | 0.48% |
| CC1=N/C(=C/c2ccc([N+](=O)[O-])cc2)C(=O)N1c1ccc(Cl)cc1Cl | 0.01% |
| Cc1ccc(-n2c(C)cc(C(=O)COC(=O)c3ccc[nH]c3=O)c2C)cc1 | -0.02% |
| COc1cccc(CNC(=O)C2CCCN(c3nc4ccccc4o3)C2)c1 (stereo not given) | 0.08% |
| CC(C)OC(=O)CN1C(=O)S/C(=C/c2ccc(N3CCCCC3)o2)C1=O | 0.64% |
| CSCC(O)Cn1ncc2ccccc2c1=O (stereo not given) | -0.02% |
| CC1=C(C(=O)N(C)C)C(c2ccc(C)s2)NC(=S)N1 (stereo not given) | 0.26% |
| O=C(c1cn(-c2ccccc2)nc1-c1ccc(Br)cc1)N1CCOCC1 | 0.32% |
| COc1cccc2cc(-c3nc(-c4cccs4)cs3)c(=O)oc12 | -0.05% |
| Cc1ccc(NC(=O)COc2ccc(/C=N/NC(=O)CSCc3ccccc3)cc2)cc1 | 12.9% (active) |
| O=C(Nc1ccc(Cl)c(Cl)c1)Nc1ccc([N+](=O)[O-])cn1 | 8.85% |
| Cc1ccc(/C=C2/NC(=O)N(Cc3ccccc3)C2=O)s1 | 0.01% |
| COc1cc(/C=N\NC(=O)CC(=O)NCCc2ccccc2)ccc1O | 0.17% |
| CN(C)CCNC(=O)c1c(CSc2ccc(Cl)cc2)noc1C(=O)NCc1ccccc1 | 0.05% |

| Structure (SMILES) | fluorescence artifact activation |
| --- | --- |
| O=c1cc(CN2CCCc3ccccc32)nc2sccn12 | 0.01% |
| CCOC(=O)c1cccc(NC(=O)CSc2nc(N)cc(N)n2)c1 | -0.04% |
| Cc1ncoc1C(=O)N1CCc2c([nH]c3ccccc23)C1C(C)(C)C (stereo not given) | 0.21% |
| Cc1cn(COC/C=C/c2ccccc2)c(=O)[nH]c1=O | 25.6% (active) |
| O=C1CCC/C(=N/NC(=O)c2sc3ccccc3c2Cl)C1 | 0.36% |
| Cc1c(O)c2c3c(cccc3c1O)C(=O)N(c1ccccc1)C2=O | 6.04% |
| C=CCNC(=O)c1cccc2c1C(=O)c1ccc(N3CCCC3)cc1S2(=O)=O | 0.04% |
| Cc1cccn2c(=O)c(/C=C3\SC(=S)NC3=O)c(NCCCN3CCOCC3)nc12 | 21.4% (active) |
| Cc1cccc2cc3c(N)c(C(=O)N4CCc5ccccc54)sc3nc12 | -0.06% |
| CCn1c(=O)c(C(=O)CN2CCCc3ccccc32)c(N)n(Cc2ccccc2)c1=O | 15.2% (active) |
| CCCN1C(=O)S/C(=C/c2ccc(N3CCOCC3)o2)C1=O | 31.7% (active) |
| CCN(CC)c1ccc(/C=C/C(=O)C2C(=O)C=C(C)OC2=O)cc1 (stereo not given) | 0.16% |
| CN(C)c1ccc(/C=C2\N=C(C(C)(C)C)OC2=O)cc1 | 0.15% |
| O=C(Nc1ccc(N2CCN(C(=O)c3ccco3)CC2)cc1)c1ccc(F)cc1 | 0.11% |
| Cc1noc(C)c1S(=O)(=O)N(C)C[C@H]1Oc2ccc(NC(=O)CCC(F)(F)F)cc2C(=O)N([C@H](C)CO)C[C@@H]1C | 0.08% |
| CC(=O)c1cccc(NC(=O)Cn2nc(-c3ccccc3Cl)ccc2=O)c1 | 0.29% |
| COC(=O)c1sccc1Oc1ccc(Cl)cc1N1C(=O)CCC1=O | 0.03% |
| Cc1ccc(/C=C2\CCC3=C2OC(N)=C(C#N)C3c2ccc(C)cc2)cc1 (stereo not given) | 0.12% |
| COCCn1c(SCC(=O)Nc2ccc(NC(=O)c3ccco3)c(OC)c2)nc2ccccc2c1=O | 1.13% |
| O=C1c2ccccc2C(=O)N1CC1=NCCc2ccccc21 | 0.03% |
